Results taken from PubChem BioAssay AID2341 (Sanford-Burnham Center for Chemical Genomics, 2010).
Active and inactive are the calls of the source.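 Rule for the calls: active = half-maximal potency under 10 µM when retested across doses; inactive = the rest.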

molecular target: Cannabinoid receptor 1 (Homo sapiens) (UniProt P21554); test: CB1 receptor agonists, beta-arrestin translocation, SAR follow-up, imaging, U2OS cells, beta-arrestin-GFP, powder samples (AID 2341)
How it was run: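 System: U2OS cells with human CB1 and β-arrestin-GFP / Buffer or medium: serum-free MEM during compound exposure / Dosing: Ten-point series, 62 nM to 32 µM, 0.31% DMSO / Timing: compound exposure 60 min at 37 °C / Replicates: duplicate wells per dose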

Sequence of Cannabinoid receptor 1 (Homo sapiens) (P21554 whole entry, looked up): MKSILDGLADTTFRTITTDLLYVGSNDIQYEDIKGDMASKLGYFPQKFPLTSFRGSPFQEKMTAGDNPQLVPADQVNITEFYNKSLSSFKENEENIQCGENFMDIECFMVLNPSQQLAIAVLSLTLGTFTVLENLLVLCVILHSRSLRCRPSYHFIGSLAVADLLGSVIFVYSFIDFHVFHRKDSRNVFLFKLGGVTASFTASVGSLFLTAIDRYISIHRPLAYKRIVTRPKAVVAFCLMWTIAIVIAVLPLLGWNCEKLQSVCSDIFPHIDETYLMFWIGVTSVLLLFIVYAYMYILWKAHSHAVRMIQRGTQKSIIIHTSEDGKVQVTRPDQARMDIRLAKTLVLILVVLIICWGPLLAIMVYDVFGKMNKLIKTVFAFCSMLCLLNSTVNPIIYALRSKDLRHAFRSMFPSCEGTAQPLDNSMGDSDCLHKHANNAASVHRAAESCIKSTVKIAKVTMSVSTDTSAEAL

EC50, inactive:
O=C(CSc1nc2ccccc2s1)N1c2ccccc2Sc2ccc(C(F)(F)F)cc21 > 32 µM
CC(Sc1nc2cc(Cl)ccc2s1)C(=O)Nc1cccc(S(=O)(=O)N2CCOCC2)c1 (stereo unspecified) > 32 µM
COc1ccc(S(=O)(=O)N2CCOCC2)cc1NC(=O)c1cc2c(s1)CCCC2 > 32 µM
C/C(C=NNC(=O)c1nnn(-c2nonc2N)c1CN1CCC(C)CC1)=C/c1ccccc1 > 32 µM
O=C(CSc1nc2ccccc2s1)N1c2ccccc2Sc2ccc(Cl)cc21 > 32 µM
COc1cc2c(cc1NC(=O)CSc1ccccc1)oc1ccccc12 > 32 µM
CC(C)Oc1ccc(S(=O)(=O)N2CCOCC2)cc1NC(=O)c1ccc(N2CCCC2=O)cc1 > 32 µM
COc1ccc(-c2csc(NC(=O)CSc3nnc4c(C)cc5ccccc5n34)n2)cc1 > 32 µM
C=CCN(CC=C)S(=O)(=O)c1ccc(NC(=S)NC(=O)c2ccc(-c3ccccc3)cc2)cc1 > 32 µM
Cc1cccc(N2CCN(C(=O)c3cc(S(=O)(=O)N(C)C)ccc3N3CCCC3)CC2)c1C > 32 µM
CCCN(CCC)Cc1c(C(=O)NN=C/C(C)=C\c2ccco2)nnn1-c1nonc1N > 32 µM
CCCN(CCC)Cc1c(C(=O)NN=C/C(C)=C\c2ccccc2)nnn1-c1nonc1N > 32 µM
Cc1occc1C(=O)Nc1ccc(OCc2ccccc2)cc1 > 32 µM
CN(C)S(=O)(=O)c1ccc(N2CCCC2)c(C(=O)N2CCN(c3ccc([N+](=O)[O-])cc3)CC2)c1 > 32 µM
CC(C)=CC(=O)Nc1ccc(OCc2ccccc2)cc1 > 32 µM
COc1ccc2cc(C)c3nnc(SCC(=O)Nc4nc(-c5ccc(F)cc5)cs4)n3c2c1 > 32 µM
CC(C)NS(=O)(=O)c1ccc(NC(=S)NC(=O)c2ccc(-c3ccccc3)cc2)cc1 > 32 µM
COc1cc2c(cc1NC(=O)C(C)Sc1ccc(NC(C)=O)cc1)oc1ccccc12 (stereo unspecified) > 32 µM
COc1ccc2c(c1)cc(C)c1nnc(SCC(=O)N(C)c3nc(-c4ccccc4)cs3)n12 > 32 µM
COc1ccccc1/C=C/C(=O)NC(=S)Nc1ccc(S(=O)(=O)N(C)c2ccccc2)cc1 > 32 µM
CCCN(CCC)Cc1c(C(=O)NN=Cc2c[nH]c3ccccc23)nnn1-c1nonc1N > 32 µM
